In assay [1] the target is T1, Putative citrate synthase 2 (Mycobacterium tuberculosis) (UniProt P9WPD3).
T1 sequence (whole entry): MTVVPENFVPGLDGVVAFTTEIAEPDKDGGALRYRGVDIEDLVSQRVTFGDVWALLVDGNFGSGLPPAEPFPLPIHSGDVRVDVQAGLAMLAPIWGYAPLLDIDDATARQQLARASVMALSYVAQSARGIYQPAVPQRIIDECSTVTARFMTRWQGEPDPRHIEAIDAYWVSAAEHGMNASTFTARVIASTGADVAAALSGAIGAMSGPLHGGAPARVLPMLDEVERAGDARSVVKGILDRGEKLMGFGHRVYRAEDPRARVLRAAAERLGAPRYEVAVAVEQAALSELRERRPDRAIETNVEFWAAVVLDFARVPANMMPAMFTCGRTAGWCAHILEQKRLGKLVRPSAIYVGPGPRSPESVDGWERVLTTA
Nature of the assay: Binding affinity to Mycobacterium tuberculosis wild type CitA expressed in Escherichia coli cells assessed as change in melting temperature by thermal shift assay. The procedure, abridged: (§1)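 Thermal shift used 25 μM purified protein in 50 mM Tris pH 8.0 with 2 mM ligand (sodium pyruvate, OAA, or both), plus Protein Thermal Shift dye at 2X final. ΔTm was taken from the melt-curve derivative relative to protein without ligand.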

The target of assay [2] is T1, Putative citrate synthase 2 (Mycobacterium tuberculosis). Nature of the assay: Binding affinity to Mycobacterium tuberculosis wild type CitA expressed in Escherichia coli cells assessed as change in melting temperature in presence of pyruvate by thermal shift assay. The procedure, abridged: as §1
For assay [3] the target is unchanged. Nature of the assay: Binding affinity to Mycobacterium tuberculosis wild type CitA expressed in Escherichia coli cells assessed as change in melting temperature in presence of oxaloacetate by thermal shift assay. In short, it runs like this:
as §1

Assay [4] shares this target. Nature of the assay: Inhibition of Mycobacterium tuberculosis wild type CitA expressed in Escherichia coli cells by UV spectrophotometric based analysis. The procedure, abridged:
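Michael acceptor compounds were added directly to the DTNB/OAA/AcCoA reaction with 10 nM CitA in 50 mM Tris pH 8.0 at 25 °C, read at 412 nm. The screen used 20 μM compound. Dose–response data were fitted to the Hill equation for apparent IC50. A control measured how fast the compounds react with reaction components.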

The term ΔTm denotes the shift of the melting midpoint relative to a reference.

As for `CC(=O)CC(=O)O`, the ΔTm in assay [1] was 0.19 °C.

With `O=C(O)CC(=O)C(=O)O`, the shift in melting temperature (ΔTm) was 11.2 °C in assay [1] and 12.3 °C in assay [2].

`CC(=O)C(=O)O`: the thermal shift (ΔTm) in assay [1] worked out at 2.31 °C; in assay [3], 12.3 °C. In assay [4], the Activity entry was “Dose-Dependent Effect”.

As for `O=C(O)CO`, in assay [1], the ΔTm is 0.15 °C.

Take `O=CC(=O)O`: in assay [1], the ΔTm stood at 0.1 °C.

For the origin of these results see ChEMBL document CHEMBL5257161, “Mycobacterium tuberculosis CitA activity is modulated by cysteine oxidation and pyruvate binding” (RSC Med Chem, 2023).
